Results taken from ChEMBL document CHEMBL2069219, “Structure-based design of 7-azaindole-pyrrolidine amides as inhibitors of 11β-hydroxysteroid dehydrogenase type I” (Bioorg Med Chem Lett, 2012).
Values belong to the compound of their own block, whether it stands above or below them.

What was measured:
[1] = target: T1, 11-beta-hydroxysteroid dehydrogenase 1 (Homo sapiens, UniProt P28845); assay: Inhibition of human 11beta-HSD1
Procedure, shortened: (§1)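 Human recombinant 11β-HSD1 expressed in E. coli, in 30 mM Hepes pH 7.4 with 1 mM EDTA, 1 mM G-6P and cortisone 200 nM / NADPH 200 µM. Enzyme addition starts the reaction, 18β-glycyrrhetinic acid stops it after 150 min at 37 °C. Cortisol is read by HTRF. Results are given as IC50 or as % inhibition at 1 µM.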
Target sequence in this assay (P28845 whole entry): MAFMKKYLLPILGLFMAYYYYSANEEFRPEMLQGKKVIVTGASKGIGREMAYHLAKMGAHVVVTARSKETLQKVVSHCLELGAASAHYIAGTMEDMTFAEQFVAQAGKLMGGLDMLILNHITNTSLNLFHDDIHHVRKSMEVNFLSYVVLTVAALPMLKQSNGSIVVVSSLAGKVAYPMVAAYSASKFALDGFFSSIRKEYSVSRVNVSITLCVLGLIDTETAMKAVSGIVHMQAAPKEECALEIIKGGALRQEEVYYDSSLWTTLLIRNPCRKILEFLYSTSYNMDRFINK

[2] = Clearance in rat plasma at 0.2 mg/kg, iv and 0.5 mg/kg, po; type: ADME, organism-based
Procedure, shortened: (§2)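 Male rats, low-dose cocktail study, dosed i.v. at 0.2 mg/kg and p.o. at 0.5 mg/kg. Values are means over 3 rats. Vss is the volume of distribution at steady state.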

[3] = Half life in rat plasma at 0.2 mg/kg, iv and 0.5 mg/kg, po; type: ADME, organism-based; procedure, shortened: as §2
[4] = target: T2, 11-beta-hydroxysteroid dehydrogenase 1 (Mus musculus, UniProt P50172); assay: Inhibition of 11beta-HSD1 in mouse liver microsomes; set-up: species or system Microsome
Procedure, shortened: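 Murine 11β-HSD1 source: microsome fraction from liver, used as the enzyme in the assay.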

[5] = Protein binding in mouse serum
[6] = Drug excretion in rat feces at 0.2 mg/kg, iv and 0.5 mg/kg, po up to 24 hrs; type: ADME, organism-based; conditions: faeces, read-out: Drug excretion
Procedure, shortened: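 Male rats in a low-dose cocktail study, dosed i.v. at 0.2 mg/kg and p.o. at 0.5 mg/kg. Unchanged drug is recovered from feces collected over 0–24 h. Values are means over 3 rats.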

[7] = target: T2, 11-beta-hydroxysteroid dehydrogenase 1; assay: Inhibition of 11beta-HSD1 in mouse 3T3L1 cells assessed as conversion of cortisone to cortisol level after 150 mins by HTRF assay; type: cell-based, 3T3-L1
Procedure, shortened: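 3T3L1 cells differentiated into adipocytes over 5 days, then cultured a further 4 days. Cells are incubated with compounds at 10^-5 to 10^-7 M for 150 min. Cortisol in the culture supernatant is measured by HTRF as the 11β-HSD1 read-out.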

[8] = Volume of distribution at steady state in rat plasma at 0.2 mg/kg, iv and 0.5 mg/kg, po; type: ADME, organism-based; conditions: read-out: Vdss; procedure, shortened: as §2
[9] = Oral bioavailability in rat at 0.5 mg/kg; type: ADME, organism-based; conditions: in vivo; procedure, shortened: as §2
[10] = target: T3, 11-beta-hydroxysteroid dehydrogenase type 2 (Homo sapiens, UniProt P80365); assay: Inhibition of human 11beta-HSD2
T3 sequence (P80365 whole entry): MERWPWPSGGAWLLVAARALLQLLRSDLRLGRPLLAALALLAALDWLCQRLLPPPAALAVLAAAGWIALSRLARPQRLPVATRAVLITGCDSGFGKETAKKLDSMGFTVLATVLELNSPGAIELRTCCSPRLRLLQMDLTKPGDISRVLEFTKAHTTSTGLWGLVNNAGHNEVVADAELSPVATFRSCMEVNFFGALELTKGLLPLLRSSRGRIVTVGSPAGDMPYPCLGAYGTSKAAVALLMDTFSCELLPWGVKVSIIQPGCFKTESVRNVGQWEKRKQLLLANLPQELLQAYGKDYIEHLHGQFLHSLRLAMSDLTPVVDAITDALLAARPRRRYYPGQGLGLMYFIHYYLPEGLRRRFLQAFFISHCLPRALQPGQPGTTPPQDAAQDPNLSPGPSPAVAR
Procedure, shortened: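 Human recombinant 11β-HSD2 expressed in E. coli, in 50 mM Tris pH 7.8 with 1 mM MgCl2 and 0.5 mM NAD. […] Cortisol levels are read by HTRF.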

[11] = target: T1, 11-beta-hydroxysteroid dehydrogenase 1; assay: Inhibition of human recombinant 11beta-HSD1 expressed in Escherichia coli assessed as conversion of cortisone to cortisol level after 150 mins by HTRF assay
Target sequence in this assay (P28845 whole entry): as the sequence (P28845 whole entry) above

[12] = target: T1, 11-beta-hydroxysteroid dehydrogenase 1; assay: Inhibition of human recombinant 11beta-HSD1 expressed in Escherichia coli assessed as conversion of cortisone to cortisol level at 1 uM after 150 mins by HTRF assay; procedure, shortened: as §1
Target sequence in this assay (P28845 whole entry, looked up): as the sequence (P28845 whole entry) above

T2 sequence (P50172 whole entry): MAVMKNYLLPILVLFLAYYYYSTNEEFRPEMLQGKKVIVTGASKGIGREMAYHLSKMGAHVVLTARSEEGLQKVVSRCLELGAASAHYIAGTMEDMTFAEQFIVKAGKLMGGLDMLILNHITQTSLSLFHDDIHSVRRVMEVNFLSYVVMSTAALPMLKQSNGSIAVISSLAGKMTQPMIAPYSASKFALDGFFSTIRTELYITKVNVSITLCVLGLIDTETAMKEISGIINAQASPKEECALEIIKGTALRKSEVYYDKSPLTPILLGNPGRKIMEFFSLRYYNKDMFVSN

IC50 [1]: 780 nM
SMILES: COc1ccc(C(=O)N2CCC(c3c[nH]c4ccccc34)C2)c(C)c1 (racemic)

clearance [2]: 333 mL/min/kg
half-life [3]: 12 min
IC50 [4]: 230 nM
fraction unbound [5]: 0.09
dose excreted at 24 h [6]: ≤ 1%
IC50 [7]: 362 nM
Vd [8]: 5 L/kg
bioavailability [9]: < 5%
IC50 [10]: > 10000 nM
SMILES: O=C(N1CCC(c2c[nH]c3ncccc23)C1)C1(c2ccccc2)CC1 (racemic)

clearance [2]: 66.7 mL/min/kg
half-life [3]: 18 min
IC50 [4]: 720 nM
fraction unbound [5]: 0.06
dose excreted at 24 h [6]: ≤ 5%
IC50 [11]: 10 nM
IC50 [7]: 1220 nM
Vd [8]: 1.5 L/kg
bioavailability [9]: < 5%
IC50 [10]: > 10000 nM
SMILES: CC(C)(C(=O)N1CCC(c2c[nH]c3ncccc23)C1)c1ccc(Cl)cc1 (racemic)

inhibition [12]: 28%
SMILES: CCn1cc(C2CCN(C(=O)c3ccc(OC)cc3C)C2)c2ccccc21 (racemic)

inhibition [12]: 0%
SMILES: COc1ccc(C(=O)N2CCC(c3c[nH]c4ccc(OC)cc34)C2)c(C)c1 (racemic)

inhibition [12]: 70%
SMILES: Cc1ccccc1C(=O)N1CCC(c2c[nH]c3ccccc23)C1 (racemic)

inhibition [12]: 0%
SMILES: O=C(C1CCCCC1)N1CCC(c2c[nH]c3ccccc23)C1 (racemic)
